# Bioassay records: PubChem BioAssay, several laboratories
# Shown are actives, neighbours in structure and some others; about 1.5% of the full set was active somewhere.
# CTSL1 counter – blocks F. hepatica cathepsin L1 in PFM18AAP counter-screen; recombinant F. hepatica cathepsin L1, Z-Leu-Arg-MCA fluorescence; inhibition, % at 5.96 µM; actives 0.49% (n = 300,000); AID 1906;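 active = inhibition above the mean of all tested compounds plus 3 SD, set per screening campaign, cut at about 17% in these data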;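 note: 0% = plate median of test compound wells and 100% = 1 µM Z-Phe-Ala-diazomethylketone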
# UCH37 DUB inh – human UCH37 deubiquitinating enzyme inhibition. Q9Y5K5. purified proteasome/UCH37, Ub-AMC cleavage fluorescence. inhibition, % (test concentration not listed). actives 0.33% (n = 330,000). AID 588478;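 active = mean inhibition over replicate wells above about 20%, limit read from the data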;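 note: 0% = compound-free wells with enzyme and 100% = wells lacking proteasome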
#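 Material: human UCH37 enzyme supplied as purified proteasome complex / Amount: 0.15 nM proteasome as dispensed / Buffer or medium: pH 7.4 Tris-HCl (50 mM) with ovalbumin, ATP-MgCl2, DTT / Times: preincubation 30 min, reaction 25 min, room temperature / Technique: AMC fluorescence from Ub-AMC cleavage, excitation 355 nm, emission 460 nm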
# DAGLB inhibitor – diacylglycerol lipase beta (human) inhibition | Q8NCG7 | HEK293T DAGLB membrane lysate, EnzChek fluorogenic substrate | inhibition, % at 5.17 µM | actives 0.059% (n = 340,000); in the data active = inhibition above about 34%;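 note: 0% = enzyme with vehicle and 100% = wells lacking enzyme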
# Target sequence (Q8NCG7 whole entry, looked up): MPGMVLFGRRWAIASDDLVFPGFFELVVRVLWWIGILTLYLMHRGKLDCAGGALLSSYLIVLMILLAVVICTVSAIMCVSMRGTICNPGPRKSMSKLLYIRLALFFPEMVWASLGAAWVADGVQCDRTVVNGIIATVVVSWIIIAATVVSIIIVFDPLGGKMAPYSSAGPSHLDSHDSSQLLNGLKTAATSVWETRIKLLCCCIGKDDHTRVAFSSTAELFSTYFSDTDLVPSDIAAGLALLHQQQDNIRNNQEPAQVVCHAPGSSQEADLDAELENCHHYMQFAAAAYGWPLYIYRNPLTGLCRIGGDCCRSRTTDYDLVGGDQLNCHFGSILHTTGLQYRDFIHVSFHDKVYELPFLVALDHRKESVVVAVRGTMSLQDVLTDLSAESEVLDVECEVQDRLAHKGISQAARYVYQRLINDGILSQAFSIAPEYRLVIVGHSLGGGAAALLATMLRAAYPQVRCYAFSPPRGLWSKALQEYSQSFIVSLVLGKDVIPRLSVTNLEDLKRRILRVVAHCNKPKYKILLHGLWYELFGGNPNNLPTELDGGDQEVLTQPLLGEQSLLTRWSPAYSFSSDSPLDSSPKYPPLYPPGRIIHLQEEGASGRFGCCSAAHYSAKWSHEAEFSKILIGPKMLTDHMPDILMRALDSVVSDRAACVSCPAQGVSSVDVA
# NRP1-CendR mod – modulators of CendR peptide binding to human neuropilin-1; actives 0.85% (n = 360,000); FAM-RPARPAR peptide binding to NRP-1, fluorescence polarization; inhibition, % at 25 µM; AID 602438; O14786;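 active = inhibition or corrected inhibition above about 18%, plus a signal ratio from 0.5 to 1.5, limit read from the data, passing the limit was not always enough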
# MT1-MMP act inh – MT1-MMP (human) activation inhibition; actives 0.061% (n = 360,000); GFP/RFP ratio change, % at 20 µM; HT1080 RFP-PRO-GFP cells, GFP/RFP ratio fluorescence, overnight; percent of plate control window, DMSO zero;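 active = GFP/RFP ratio change of at least 30% with cell ATP level not reduced by more than half and red fluorescence within 50% of control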
#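 Test system: HT1080 cells expressing an RFP-PRO-GFP fluorescent reporter construct / Compound dosing: single-point 20 µM compound, 1% DMSO / Schedule: cells overnight before dosing, compound overnight, 37 °C, 5% CO2 / Evaluation: GFP/RFP fluorescence ratio / Control set: DMSO and RFP-L50D-GFP cell wells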
# Numbers without * were called inactive; i = inactive; / = not tested or not shown.
SMILES,CTSL1 counter,UCH37 DUB inh,DAGLB inhibitor,NRP1-CendR mod,MT1-MMP act inh
Cc1nc(N)nc(Nc2ccc(Cl)cc2)c1Br,5,3,-3,-14,-1
OCCCNc1ncnc2sc3c(c12)CCN(Cc1ccccc1)C3,32*,-234,1,-76,-21
COc1cc(C=NNC(=O)CSc2ccccn2)ccc1O,/,8,/,/,/
CN1CCN(N=Cc2ccc(C#N)cc2)CC1,/,5,/,/,/
CN1CCN(C2=C(NS(=O)(=O)c3ccccc3)C(=O)c3ccccc3C2=O)CC1,10,12,1,12,2
COc1cc(C=NNC(=O)C2C(=O)NCC2c2ccccc2)cc(OC)c1O (stereo not drawn),/,-10,/,/,/
O=C(NN=Cc1sc2ccccc2c1O)c1cccc2ccccc12,/,5,/,/,/
CON=C(CNC(=O)c1ccc(Cl)cc1Cl)c1ccc(Cl)cc1,/,-2,/,/,/
COc1ccc(C(=O)ON=Cc2ccc(S(=O)c3ccc(Cl)cc3)nc2)cc1 (stereo not drawn),/,3,/,/,/
COc1ccc(C=NNC(=O)COc2ccccc2)c(C(=O)O)c1OC,/,3,/,/,/
Cc1nc(SCc2ccc(C(=O)O)cc2)nc2c1CCCC2,-3,4,-1,42*,-5
CCCCCN1CC(O)=C(c2nc3ccccc3[nH]2)C1=N,-1,4,3,11,9
O=C(CCl)Nc1cccc(S(=O)(=O)N2CCCCCC2)c1,78*,6,-1,5,1
COc1ccc(OC)c(C=NNC(=O)c2cnccn2)c1,/,10,/,/,/
CN1C[C@@H]2[C@@H]3C(=O)N(Cc4ccccc4)C(=O)[C@@H]3[C@](C)(C1=O)N2C(=O)c1ccc(Cl)cc1,/,3,0,31*,6
O=C(CN1CCN(c2cccc(Cl)c2)CC1)NCc1ccccc1,24*,3,-1,0,1
CC(=O)Nc1cccc(C(C)=NNS(=O)(=O)c2ccc(C)cc2)c1,/,3,/,/,/
COc1ccc(NC(=S)N(CCN2CCOCC2)Cc2ccccc2F)cc1,0,0,0,24*,4
C[C@@]12CCC=C[C@H]1[C@H](c1ccc(/C=C/c3ccccc3)cc1F)N(Cc1ccccc1)C2=O,0,2,-12,21*,-7
O=c1ccc2cc3c([nH]c4ccc(Br)cc43)oc-2c1O,6,15,43*,-291,-55
COc1cccc(C=Nc2nc3ccccc3[nH]2)c1O,/,3,/,/,/
CCCCCc1c(-c2cccc(Cl)c2)ncn1CCc1ccccc1OC,/,/,/,23*,2
Cc1oc2c(c1C(=O)NCc1cccnc1)C(=O)c1ccccc1C2=O,31*,22*,/,/,/
CC(C)C[C@H]1COCCS(=O)(=O)N1Cc1ccccc1F,16,5,-2,25*,3
O=C(Cn1cc(C=NNC(=O)c2cccc(C(F)(F)F)c2)c2ccccc21)Nc1ccc(F)cc1,/,-52,/,/,/
SMILES,CTSL1 counter,UCH37 DUB inh,DAGLB inhibitor,NRP1-CendR mod,MT1-MMP act inh
CC(=NNC(=O)c1ccccc1O)C1CC1,/,-101,/,/,/
CCCCOc1ccc(C(=O)Nn2cnnc2)cc1,-5,3,-1,25*,0
CC1C(=O)Nc2ccc(S(=O)(=O)NCCc3ccc(Cl)cc3)cc2NC1=O (stereo not drawn),-4,3,1,24*,-1
C=C(CC[C@@H](O)C(C)(C)O)[C@H]1CC[C@]2(C)[C@@H]1CCC1[C@@]3(C)CCC(=O)C(C)(C)C3CC[C@]12C (stereo partly drawn),/,2,-6,28*,-1
Cc1cc(=S)cc(C)n1CCCO,1,4,1,32*,1
O=C(c1ccc(C(F)(F)F)cc1)N1CCC(=O)N(C(CO)Cc2ccccc2)CC1 (stereo not drawn),-2,2,-6,26*,-3
CC(=NNC(=O)c1nnn(-c2nonc2N)c1-c1cccs1)c1cccnc1,/,5,/,/,/
COc1ccc(C=NN2CCOCC2)cc1Cn1nc(C)c([N+](=O)[O-])c1C,/,4,/,/,/
CSc1ccc(C(=O)C2CCCN(S(=O)(=O)N(C)C)C2)cc1 (stereo not drawn),1,2,0,-1,0
CCC(=O)Nc1nc2nc(-c3ccccc3)cc(-c3ccccc3)n2n1,0,-141,-2,21*,-1
CCOc1cc(/C=N/n2cnnc2)ccc1OCC(=O)Nc1ccccc1OC,3,/,-3,20*,-1
Cc1cc(=O)[nH]c(NN=Cc2cn(CCC#N)nc2-c2ccccc2)n1,/,2,/,/,/
COc1cc(C=NNS(=O)(=O)c2ccccc2)cc(OC)c1OC,/,1,/,/,/
CCOC(=O)C1=C(C)N(C)C(=O)NC1c1cc2c(cc1Br)OCO2 (stereo not drawn),1,0,-1,21*,2
